Compound activity: PubChem BioAssay, Sanford-Burnham Center for Chemical Genomics
Shown are actives, neighbours in structure and some others; about 1.6% of the full set was active somewhere.
C8 TRAIL sens: sensitizes caspase-8 expressing cells to TRAIL | AID 624354 | inhibition (viability loss, TRAIL sensitization), % at 10 µM | 360,000 compounds, 1% hits | NB7+C8 cells + TRAIL, ATPlite viability luminescence;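 active = compounds causing at least 50% loss of cell viability in the single-dose screen, relative to plate controls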
FLuc inh counter: counter-screen for luciferase assay inhibitors: firefly luciferase inhibition; P08659; ATPLite firefly luciferase biochemical luminescence, 10 min; inhibition, % at 10 µM; 200,000 compounds, 1.5% hits; AID 1006;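 active = inhibition above about 50% when tested at 10 µM, limit read from the data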
Target sequence (P08659 whole entry, looked up): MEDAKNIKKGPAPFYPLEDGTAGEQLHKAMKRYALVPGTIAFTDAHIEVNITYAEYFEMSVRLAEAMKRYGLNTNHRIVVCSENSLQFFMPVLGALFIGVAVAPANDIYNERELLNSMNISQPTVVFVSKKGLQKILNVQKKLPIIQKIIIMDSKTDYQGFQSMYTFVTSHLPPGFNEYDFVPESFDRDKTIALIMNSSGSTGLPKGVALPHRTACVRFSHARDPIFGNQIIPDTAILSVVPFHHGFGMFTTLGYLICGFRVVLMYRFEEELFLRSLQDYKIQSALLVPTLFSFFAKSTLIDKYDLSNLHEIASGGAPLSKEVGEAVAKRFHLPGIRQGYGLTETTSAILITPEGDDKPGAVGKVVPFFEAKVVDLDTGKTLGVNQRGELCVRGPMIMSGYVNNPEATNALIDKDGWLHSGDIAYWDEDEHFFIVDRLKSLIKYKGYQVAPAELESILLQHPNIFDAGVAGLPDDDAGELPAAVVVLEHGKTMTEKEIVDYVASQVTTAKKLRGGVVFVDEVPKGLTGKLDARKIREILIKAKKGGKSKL
PPC-1+TRAIL kill: kills PPC-1 cancer cells in the presence of TRAIL | cell killing (% activity), % at 4 µM or 5 µM | PPC-1 cells + TRAIL, ATPLite viability luminescence | 220,000 compounds, 0.41% hits | AID 1443;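 active = cell killing above 50% in the first pass at 4 µM, then a duplicate retest at 5 µM averaging 50% or more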;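 note: plate controls were cells with TRAIL plus DMSO for no effect and medium-only wells lacking cells for full effect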
FLuc stim CS: firefly luciferase counter-screen for stimulation assays. P08659. ATPlite luciferase biochemical, luminescence, 10 min; 0 = ATP-free wells, 1 = DMSO control. activation factor at 10 µM. 200,000 tested, under 10 active. AID 1027;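 active = luciferase activation factor, scaled between plate controls, of at least 2 with compound at 10 µM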
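test system = cell-free luciferase reagent | medium = PBS as buffer for the ATP substrate | dosing = test compounds dosed from 2 mM stocks in 100% DMSO | incubation = 10 min at ambient temperature | detection = luminescence measurement of luciferase light output | benchmarks = low control with PBS replacing ATP, high control enzyme plus ATP without compound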
PPC1 cytotox: PPC-1 cell cytotoxicity; shares compounds with PPC-1+TRAIL kill; cytotoxicity, % at 5 µM; PPC-1 viability, ATPlite luminescence, overnight; 1,200 compounds, 50% hits;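 active = reconfirmed compounds whose average cytotoxicity reaches 50% or more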;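 note: 0% = DMSO-treated cells and 100% = wells holding medium but no cells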
Starred values were filed as active, the others as inactive; / = no result shown.

SMILES | C8 TRAIL sens | FLuc inh counter | PPC-1+TRAIL kill | FLuc stim CS | PPC1 cytotox
O=C(/C=C\Nc1ccccn1)c1ccccc1 | 56* | 89* | 55* | 0.1 | 54*
COc1cc(SC)ccc1C(=O)Nc1ccccn1 | 77* | / | 68* | / | 66*
CCCc1nnc(SCc2ccc(OC)cc2)n1N | 1 | -1 | -2 | 1 | -16
CC(C)c1ccc(/C=N/NC(=O)c2ccccn2)cc1 | 81* | / | 69* | / | 66*
O=C(O)c1ccc(NS(=O)(=O)c2cccc(C(=O)Nc3ccc([N+](=O)[O-])cc3)c2)cc1 | -19 | / | / | / | /
CN(CCOc1ccccc1)C(=O)c1ccc2c(c1)OCO2 | -4 | / | / | / | /
O=C(CN1C(=O)NC2(CCCCCCC2)C1=O)Nc1c(Cl)cccc1Cl | 0 | / | / | / | /
O=C(Nc1ccc2c(c1)OCCO2)c1ccccc1F | 48 | 76* | 28 | 0.2 | 33
CC(/C=N/NC(=O)c1ccco1)=C\c1ccccc1 | 69* | 90* | 63* | 0.1 | 63*
CCC(=O)Nc1cccc(-c2cn3ccsc3n2)c1 | 11 | 22 | -2 | 0.8 | 9
Oc1ccccc1-c1nc2cnccn2c1Nc1ccc2c(c1)OCCO2 | -19 | 0 | 4 | 1 | -1
Cc1ccn2cc(-c3ccc4c(c3)NC(=O)CO4)nc2c1 | 29 | 83* | 47 | 0.2 | 41
O=C(Nc1nc2ccc([N+](=O)[O-])cc2s1)c1ccco1 | / | 40 | 26 | 0.6 | 34
Cn1c(/N=C/c2ccc3c(c2)OCO3)nc2ccccc21 | -4 | 91* | 2 | 0.1 | /
CSCCC(NC(C)=O)C(=O)Oc1ccc2c3c(c(=O)oc2c1)CCCC3 (configuration not stated) | 17 | 8 | 8 | 0.9 | /
Cc1cccc(OCCn2c(NC(=O)c3ccco3)nc3ccccc32)c1 | 13 | 4 | 7 | 1 | 13
COc1ccc(/C=C/C(=O)N2CCCc3ccccc32)cc1 | -4 | 6 | 16 | 0.9 | /
CC(=O)OC(Cn1nc(C)cc1C)c1ccccc1 (configuration not stated) | -1 | -6 | 4 | 1.1 | 0
CC(C)c1ccc(Nc2nnc(SCC(=O)Nc3ncc(S(=O)(=O)c4ccc([N+](=O)[O-])cc4)s3)s2)cc1 | 76* | 73* | 64* | 0.3 | 65*
COc1ccc(CCNc2cc(N3CCN(C(=O)c4ccccc4F)CC3)ccc2[N+](=O)[O-])cc1OC | 52* | -4 | 21 | 1 | /
COc1cc(NC(=O)c2cccnc2)ccc1-c1cc2ccccc2oc1=O | / | 1 | 5 | 1 | /
CC(=O)Nc1ccc(NCN2C(=O)C3C4CCC(C4)C3C2=O)cc1 (configuration not stated) | -8 | -1 | 8 | 1 | /
Cc1ccc(NC(=O)c2ccc3nc[nH]c3c2)nc1 | 31 | / | / | / | /
O=c1c(O)c(-c2cccs2)oc2ccc(Cl)cc12 | 11 | -3 | 2 | 1 | 6
NC(=O)Nc1ccc(C(=O)OCC(=O)N(Cc2ccccc2)C2CCS(=O)(=O)C2)cc1 (configuration not stated) | 14 | -2 | -3 | 1 | 0
SMILES | C8 TRAIL sens | FLuc inh counter | PPC-1+TRAIL kill | FLuc stim CS | PPC1 cytotox
O=C(N/N=C/c1ccc2c(c1)OCO2)c1ccccn1 | 73* | 88* | 58* | 0.1 | 60*
O=C1CC(c2ccc3c(c2)OCO3)c2cc3c(cc2N1)OCCO3 (configuration not stated) | -4 | -1 | 18 | 1 | 22
Cc1ccc(-c2nc(-c3ccccn3)no2)cc1 | 92* | 97* | 93* | 0 | 92*
CCN(CC)S(=O)(=O)c1cccc(C(=O)Nc2ccccc2C(=O)N2CCOCC2)c1 | -9 | 3 | 5 | 1 | -4
O=C(/C=C/Nc1cccc(O)c1)c1ccccc1 | 67* | 95* | 74* | 0.1 | 72*
CCOC(=O)N1CCN(C(=O)c2ccc3c(=O)n(Cc4ccc(Cl)cc4)c(=S)[nH]c3c2)CC1 | -9 | -1 | 14 | 1 | /
COc1cccc(C(=O)O/N=C(\N)c2ccncc2)c1OC | 5 | 13 | 12 | 0.9 | /
Cc1ccc2nc(-c3ccc4c(c3)OCCO4)cn2c1 | 92* | / | 93* | / | 92*
Cc1ccc2sc(-c3ccc(NC(=O)/C=C\C(=O)O)cc3)nc2c1 | 39 | 84* | 44 | 0.2 | 44
C=CCn1c(N/N=C/c2ccc(O)cc2)nc2ccccc2c1=O | 18 | 82* | 27 | 0.2 | 32
O=C(NCCc1ccccc1F)C(=O)Nc1nccs1 | 10 | -1 | 0 | 1 | -1
Cc1ccc(C(=O)Nc2ccc(O)c(C(=O)O)c2)o1 | -1 | 2 | -1 | 1 | -7
Cn1ccnc1SCCNC(=O)C1CCC(=O)N(Cc2ccc(Cl)cc2)C1 (configuration not stated) | -16 | / | / | / | /
CC1=CC(=C2C(=O)c3ccccc3C2=O)C=C(C)N1Cc1ccco1 | 35 | 38 | -16 | 0.6 | /
c1ccc(-n2nnc3c(N4CCOCC4)ncnc32)cc1 | 66* | 84* | 44 | 0.2 | 46
N#Cc1ccccc1NC(=O)CNc1ccccc1N1CCCCC1 | -6 | -9 | -13 | 1.1 | -24
COc1cc(SC)ccc1C(=O)N(C)Cc1ccccc1 | -9 | -5 | 20 | 1.1 | /
CCc1ccc(NC(=O)c2cnn3ccccc23)cc1 | 58* | 78* | 50 | 0.2 | 50*
CCNC(=S)NNC(=O)c1cc(-c2cccc(C)c2)nc2ccccc12 | 61* | 89* | 66* | 0.1 | 65*
O=C(/C=C/c1ccccc1[N+](=O)[O-])Nc1cccc(S(=O)(=O)NC2=NCCCCC2)c1 | -24 | / | / | / | /
CCOC(=O)c1sc(NC(=O)c2cc(-c3ccc(C)cc3)nc3ccccc23)c(C#N)c1C | 47 | 3 | 19 | 1 | /
Cn1c(SC(C(=O)Nc2ccc(F)cc2)c2ccccc2)nc2ccccc21 (configuration not stated) | 1 | -3 | 5 | 1 | /
COc1cccc(NC(=O)Nc2nccc(C)n2)c1 | 67* | 82* | 56* | 0.2 | 62*
CCOC(=O)/C(=C\c1ccc(Cl)cc1)c1nc2sc(C)c(C)c2c(=O)[nH]1 | 13 | -4 | -14 | 1 | /
O=S(=O)(c1cccc(-c2nc3ccccc3s2)c1)N1CCCC1 | 3 | -2 | 10 | 1 | 8
SMILES | C8 TRAIL sens | FLuc inh counter | PPC-1+TRAIL kill | FLuc stim CS | PPC1 cytotox
Clc1cccc(-c2nc(-c3ccccn3)no2)c1 | 77* | 93* | 70* | 0.1 | 66*
CCOC(=O)c1sc(-c2ccc(OC)cc2)cc1N | 6 | 33 | 17 | 0.7 | 9
CCN(CC)S(=O)(=O)c1cc(NC(=O)Cn2ncc(Cl)c(Cl)c2=O)ccc1C | 62* | / | 17 | / | /
C[C@@H]1[C@H]2CCCC[C@H]2CN(C(=O)OC(C)(C)C)[C@@H]1CC(=O)c1ccccc1 | 9 | / | / | / | /
COc1cccc(C(=O)N(CN2CCCC2=O)c2cccc(Cl)c2)c1OC | -12 | -6 | 14 | 1.1 | /
O=C(O)CC1=C(O)C(=O)N(c2ccccc2)C1c1ccccc1 (configuration not stated) | 1 | -1 | -28 | 1 | -6
O=C(O)c1ccc2c(c1)C(=O)N(c1cccc(-c3nc4ccccc4s3)c1)C2=O | 49 | 34 | 39 | 0.7 | 37
O=C(/C=C/c1ccc(Cl)cc1Cl)Nc1cccc(S(=O)(=O)NC2=NCCC2)c1 | 91* | 96* | 87* | 0 | 88*
Cc1cc(C(=O)COC(=O)c2ccc(Cl)c(S(N)(=O)=O)c2)c(C)n1CC1CCCO1 (configuration not stated) | 42 | / | / | / | /
COC(=O)c1ccc(C(c2c(N)n(Cc3ccccc3)c(=O)n(C)c2=O)N2CCOCC2)cc1 (configuration not stated) | -6 | -2 | 17 | 1 | /
